TLR9-MyD88 inh = inhibitors of TLR9-MyD88 association in cells, primary screen, cell-based, CHO, BLA complementation, fluorescence; Toll-like receptor 9 (Homo sapiens) + Myeloid differentiation primary response protein …; CCF4 FRET ratio; inhibition, % at 4.98 µM; actives 0.21% (n = 340,000); AID 504734, 2011;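 active = inhibition above the mean over all tested compounds plus 3 SD, cut at about 21% in these data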;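 also: 0% = DMSO only wells and 100% = clavulanate BLA inhibitor control wells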
Target sequence (Q99836 whole entry, looked up): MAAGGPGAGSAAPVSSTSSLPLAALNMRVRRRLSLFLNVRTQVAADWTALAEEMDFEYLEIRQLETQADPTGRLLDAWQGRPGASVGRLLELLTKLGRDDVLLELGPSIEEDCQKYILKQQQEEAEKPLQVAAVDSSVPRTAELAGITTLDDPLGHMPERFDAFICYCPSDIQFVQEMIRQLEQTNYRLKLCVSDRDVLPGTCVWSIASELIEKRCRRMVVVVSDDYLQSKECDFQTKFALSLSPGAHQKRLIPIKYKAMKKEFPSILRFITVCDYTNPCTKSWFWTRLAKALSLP
Target sequence (Q9NR96 whole entry, looked up): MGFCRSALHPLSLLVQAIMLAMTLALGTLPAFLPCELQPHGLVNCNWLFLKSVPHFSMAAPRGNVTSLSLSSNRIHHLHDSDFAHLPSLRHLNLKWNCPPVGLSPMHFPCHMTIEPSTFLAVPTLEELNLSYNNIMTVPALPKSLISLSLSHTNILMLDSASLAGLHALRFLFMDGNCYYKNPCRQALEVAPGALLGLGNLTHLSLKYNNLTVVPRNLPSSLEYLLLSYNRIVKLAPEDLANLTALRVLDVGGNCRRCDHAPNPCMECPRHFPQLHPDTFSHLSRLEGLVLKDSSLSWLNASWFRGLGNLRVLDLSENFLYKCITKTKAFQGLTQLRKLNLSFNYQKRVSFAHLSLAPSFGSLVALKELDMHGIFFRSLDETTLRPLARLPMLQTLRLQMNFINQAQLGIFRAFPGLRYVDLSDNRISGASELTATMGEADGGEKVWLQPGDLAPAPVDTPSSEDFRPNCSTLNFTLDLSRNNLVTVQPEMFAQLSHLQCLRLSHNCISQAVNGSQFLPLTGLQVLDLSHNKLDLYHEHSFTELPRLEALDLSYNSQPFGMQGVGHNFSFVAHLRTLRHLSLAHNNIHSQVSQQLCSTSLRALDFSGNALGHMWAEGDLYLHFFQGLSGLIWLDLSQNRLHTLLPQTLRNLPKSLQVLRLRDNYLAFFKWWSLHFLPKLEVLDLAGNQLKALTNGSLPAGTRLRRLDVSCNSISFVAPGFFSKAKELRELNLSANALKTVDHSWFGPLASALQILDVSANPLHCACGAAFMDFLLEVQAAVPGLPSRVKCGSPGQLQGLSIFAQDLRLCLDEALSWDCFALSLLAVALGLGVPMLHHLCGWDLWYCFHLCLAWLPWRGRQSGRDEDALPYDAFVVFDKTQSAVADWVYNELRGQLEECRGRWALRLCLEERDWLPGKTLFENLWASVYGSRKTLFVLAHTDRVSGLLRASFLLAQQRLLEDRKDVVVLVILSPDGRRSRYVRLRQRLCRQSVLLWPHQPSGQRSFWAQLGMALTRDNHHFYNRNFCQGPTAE
bCat nuc transl = modulators of beta-catenin nuclear translocation, primary screen, imaging, HeLa cells, immunofluorescence, high-content; nuclear translocation activity, % at 5 µM; actives 0.3% (n = 190,000); AID 1665, 2009;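 active = nuclear translocation activity above 50% at 5 µM, with a well cell count of 50 or more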;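 also: per-cell ratio of nuclear to cytoplasmic median beta-catenin stain intensity; plate controls were DMSO negative control for no effect and GSK-3 inhibitor IX positive control for full effect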
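Signal – beta-catenin immunofluorescence imaging with DAPI · Test system – human HeLa cell line · Dosing – 5 µM primary single dose, 0.1% DMSO, 0.02–20 µM confirmation series · Measure – % activation, nuclear-to-cytoplasmic median beta-catenin signal ratio per cell · Incubation – 24 h compound exposure at 37°C, 5% CO2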
MT stabilize HCS = microtubule stabilizers in HeLa cells, primary screen, imaging, high-content imaging; % tubulin-high responders, % at 10 µM; HeLa tubulin immunostaining HCS, 24 h; share of cells brighter than vehicle mean+2SD; actives 0.83% (n = 200,000); AID 2205, 2009;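 active = plate Z-score above 3 for both tubulin-high and condensed-nucleus cell shares, with cell loss under 80%, at 10 µM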;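 also: anti alpha tubulin signal scored within the nucleus-defined area of each cell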
NOD2 RIPK2 PPI = NOD2-RIPK2 binding disruptors in cells, primary screen, fluorescence, CHO cells, BLA complementation. Receptor-interacting serine/threonine-protein kinase 2 (Homo sapiens), O43353. CCF4 ratio. inhibition, % at 4.98 µM. actives 0.38% (n = 360,000). AID 624267, 2012; in the data active = inhibition above about 21%;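 also: 0% = vehicle only and 100% = reference blocker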
TLR4 MyD88 comp = inhibitors of TLR4-MyD88 association in cells, primary screen, cell-based, HeLa CL3-4, BLA complementation, FRET ratio; inhibition, % at 8.4 µM; actives 0.18% (n = 200,000); HeLa CL3-4 TLR4/MyD88 BLA complementation; in the data active = inhibition above about 25%;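 also: 0% = vehicle and 100% = reference inhibitor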
Hsp70 act = Hsp70 transcriptional activators, primary screen, cell-based, HeLa, Hsp70 promoter luciferase, luminescence, 10 µM | HeLa Hsp70 promoter luciferase reporter; scaled: vehicle 0, proteasome-inhibitor control 100% | activation, % at 10 µM | actives 0.04% (n = 200,000) | AID 1203, 2008;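 active = activation above the mean across all tested compounds plus 3 SD, cutoff set per campaign, cut at about 5.5% in these data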;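 also: 100% = MG132 at 30 µM as the positive control and 0% = DMSO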
TLR9-MyD88 cf = TLR9-MyD88 association inhibitors, retest, confirmation, cell-based, CHO, BLA complementation, fluorescence, triplicate. shares compounds with TLR9-MyD88 inh. CCF4 FRET ratio. inhibition, % at 4.98 µM. actives 51% (n = 680). AID 540250, 2011;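 active = mean inhibition across three repeats above about 21% taken from the earlier screen, limit read from the data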;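 also: blue over green emission ratio reports constitutive TLR9 MyD88 association via BLA complementation; 0% = DMSO vehicle wells and 100% = clavulanate BLA inhibitor wells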
BLA nonselective = beta-lactamase reporter inhibitors in CHO cells, artefact control for TLR9-MyD88 binding inhibitor project, cell-based, fluorescence | actives 7% (n = 680) | shares compounds with TLR9-MyD88 inh | AID 540251, 2011 | CHO-BLA cells, CCF4 FRET ratio, BLA reporter | inhibition, % at 4.98 µM;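 active = mean inhibition above a 50% cutoff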;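 also: counterscreen of TLR9-MyD88 hits on CMV-driven BLA in CHO-K1 cells; 0% = DMSO alone and 100% = clavulanate blocking BLA; higher means less blue over green ratio so more BLA blockade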
TLR9 CHO tox = CHO cell viability loss – luminescence, single concentration, cytotoxicity control for TLR9-MyD88 binding inhibitor project. shares compounds with TLR9-MyD88 inh. TLR9-MyD88 CHO cells cytotoxicity. inhibition, % at 4.98 µM. actives 39% (n = 680). AID 588336, 2011; in the data active = inhibition above about 11%
* = called active by the depositor; i = inactive; . = no result shown. Compounds with a hit are over-represented: about 1% of the library has one in this group of screens.

SMILES	TLR9-MyD88 inh	bCat nuc transl	MT stabilize HCS	NOD2 RIPK2 PPI	TLR4 MyD88 comp	Hsp70 act	TLR9-MyD88 cf	BLA nonselective	TLR9 CHO tox
O=C1C(Cl)=C(NCCc2ccccc2)C(=O)c2ccccc21	21*	.	.	1	.	.	50*	5	98*
O=[N+]([O-])c1ccc2c(c1)C=C1CCCCC1(N1CCCCC1)O2 (stereo unspecified)	24*	-2	2	-14	6	0	-8	-5	-1
O=[N+]([O-])c1cnc(Sc2ccncn2)s1	31*	2	.	80*	.	.	46*	1	99*
CS(=O)(=O)c1ncc(Cl)c(C(=O)Nc2ccc(OC(F)F)cc2)n1	42*	.	.	73*	.	.	45*	41	97*
Cn1c(=O)c2nc(NCc3ccccc3)cnc2n(C)c1=O	2	1	5	17	24	0	.	.	.
O=C(NCCCl)NNc1c(Cl)cc(Cl)cc1Cl	22*	-1	3	-1	-13	0	2	0	3
Oc1c(Br)cc(/C=N/Nc2ccc(Cl)nn2)cc1Br	3	.	.	12	.	.	.	.	.
Cc1cccc(-n2ncc3c(NCc4cccs4)ncnc32)c1	-3	1	10	-10	-9	0	.	.	.
C=C(c1ccc2nc(NC(=O)OC)[nH]c2c1)c1cccs1	3	.	.	5	.	.	.	.	.
COc1ccccc1C1C=C(c2ccc(Cl)cc2)Nc2nc(N3C(=O)CCC3=O)nn21 (stereo unspecified)	47*	-3	4	53*	8	1	14	19	-2
COc1ccc(S(=O)(=O)N2CCCC2CNC(=O)C(=O)NCc2ccccc2Cl)cc1 (stereo unspecified)	-2	.	.	-8	.	.	.	.	.
O=S(=O)(Nc1cccc2ncccc12)c1cccs1	29*	-1	4	52*	5	0	26*	12	103*
COc1ccccc1NS(=O)(=O)c1cccc(NC(=O)C2CC2)c1	5	.	.	2	.	.	.	.	.
COc1ccc(Cn2c(O)c(/C=N/NC(=O)c3cccnc3)c3ccccc3c2=O)cc1	26*	-3	4	17	2	0	12	11	9
Cc1cc(NC(=O)c2c([N+](=O)[O-])cnn2C)no1	34*	-1	1	-9	-13	0	3	-6	0
CCCSc1cc(NCCOC(C)=O)c([N+](=O)[O-])c2nonc12	-1	0	1	-2	-6	0	.	.	.
CSCCC(C(=O)OCC(=O)c1ccc(C)c(C)c1)N1C(=O)c2cc(Cl)c(Cl)cc2C1=O (stereo unspecified)	22*	-5	2	-8	-11	0	-1	-3	2
COc1ccc(C2C3=C(Nc4ncnn42)c2ccccc2CCC3)cc1 (stereo unspecified)	-1	0	7	-11	3	0	.	.	.
COc1ccc(C(=O)OCC(=O)N2CCN(S(=O)(=O)c3ccc(C)cc3)CC2)cc1[N+](=O)[O-]	-13	.	.	-9	.	.	.	.	.
Cc1oc(-c2cc(F)ccc2F)nc1CN1CCN(c2cnccn2)CC1	22*	0	1	1	-2	0	-2	-3	2
Cc1cccc(/C=N/NC(=O)c2cc(C3CC3)nc3ccccc23)n1	7	.	.	1	.	.	.	.	.
O=C1c2ccccc2NC(c2ccc(-c3cccc([N+](=O)[O-])c3)o2)N1O (stereo unspecified)	22*	.	5	3	2	0	8	7	43*
COc1ccc(S(=O)(=O)N2CCC(NC(=O)C3CCCCC3)CC2)cc1	21*	.	.	4	.	.	-35	1	-3
COc1ccc(NC(=O)c2sc3nc(-c4cccnc4)ccc3c2N)cc1	34*	0	.	12	.	.	8	5	8
Nc1c(C(=O)N2CCCCC2)sc2nc3c(cc12)CCCC3	0	.	.	-3	.	.	.	.	.
SMILES	TLR9-MyD88 inh	bCat nuc transl	MT stabilize HCS	NOD2 RIPK2 PPI	TLR4 MyD88 comp	Hsp70 act	TLR9-MyD88 cf	BLA nonselective	TLR9 CHO tox
NC(c1csc(Nc2nccc(C(F)(F)F)n2)n1)C1CCCCC1 (stereo unspecified)	.	.	.	1	.	.	.	.	.
CCN1CCN(Cc2c(O)ccc3c2O/C(=C\c2ccc(C)cc2)C3=O)CC1	21*	-4	1	16	10	0	10	14	1
O=C(Nc1c2c(nn1-c1ccccc1)CS(=O)(=O)C2)c1ccccc1Br	23*	.	.	9	.	.	8	10	-1
O=C1Nc2ccc(Br)cc2/C1=C/C(=O)c1ccccc1	8	.	.	19	.	.	.	.	.
O=C(CSc1nncs1)Nc1nccs1	26*	.	.	0	.	.	0	-2	-1
CCn1nc(NC(=O)c2cccnc2)c2cc3cccc(C)c3nc21	23*	-4	3	-20	-16	0	-6	-1	1
O=C(CNC(=O)c1ccc(F)cc1)N/N=C/c1cccnc1	-4	.	.	0	.	.	.	.	.
CC1(C(=O)Nc2ccc3c(c2)OCCO3)CN(S(C)(=O)=O)CC(=O)N1CCCn1ccnc1 (stereo unspecified)	.	.	.	4	.	.	.	.	.
COc1ccc(-c2cc(=Nc3c(C)n(C)n(-c4ccccc4)c3=O)c3ccccc3o2)cc1	3	2	6	-4	1	0	.	.	.
Cc1cc(/C=C2\Cc3ccccc3C2=O)c(C)n1-c1ccccc1	21*	1	5	10	1	0	19	23	8
CC1(C)Cc2nc3sc4c(=O)n(CC(N)=O)cnc4c3cc2CO1	-1	-2	2	-4	-16	0	.	.	.
Nc1nnnn1/N=C/c1cc(Cl)ccc1O	28*	.	.	20	.	.	10	11	0
COc1ccc(/C=C/CN2CCCC(CO)(Cc3cccc(Cl)c3)C2)cc1 (stereo unspecified)	-10	5	3	1	12	0	.	.	.
O=C1c2cccc3c(O)ccc(c23)C(=O)N1c1ccc(Cl)cc1	27*	.	.	7	.	.	12	15	0

Source: PubChem (several laboratories)
